Bioassay records deposited in PubChem by several laboratories.
Hits are enriched below; roughly 1.3% of the tested compounds scored in any of these assays.
aDG glyco up: increases alpha dystroglycan glycosylation; Pro5-aDG cells, alpha-DG glycosylation AlphaScreen (IIH6); 0% Pro5, 100% B10-LARGE cell signal; activation, % at 10 µM; 0.22% of 360,000 active; AID 624168;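 active = activation of at least 8% versus controls, or a plate z-score of at least 8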;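 also: Pro5 are CHO cells carrying HIG-tagged alpha-DG that lacks glycosylation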
CendR NRP1 mod: modulators of CendR peptide binding to human neuropilin-1. 0.85% of 360,000 active. FAM-RPARPAR peptide binding to NRP-1, fluorescence polarization. inhibition, % at 25 µM. O14786;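 active = inhibition or corrected inhibition above about 18%, plus a signal ratio from 0.5 to 1.5, limit read from the data, passing the limit was not always enough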
Target sequence (O14786 whole entry, looked up): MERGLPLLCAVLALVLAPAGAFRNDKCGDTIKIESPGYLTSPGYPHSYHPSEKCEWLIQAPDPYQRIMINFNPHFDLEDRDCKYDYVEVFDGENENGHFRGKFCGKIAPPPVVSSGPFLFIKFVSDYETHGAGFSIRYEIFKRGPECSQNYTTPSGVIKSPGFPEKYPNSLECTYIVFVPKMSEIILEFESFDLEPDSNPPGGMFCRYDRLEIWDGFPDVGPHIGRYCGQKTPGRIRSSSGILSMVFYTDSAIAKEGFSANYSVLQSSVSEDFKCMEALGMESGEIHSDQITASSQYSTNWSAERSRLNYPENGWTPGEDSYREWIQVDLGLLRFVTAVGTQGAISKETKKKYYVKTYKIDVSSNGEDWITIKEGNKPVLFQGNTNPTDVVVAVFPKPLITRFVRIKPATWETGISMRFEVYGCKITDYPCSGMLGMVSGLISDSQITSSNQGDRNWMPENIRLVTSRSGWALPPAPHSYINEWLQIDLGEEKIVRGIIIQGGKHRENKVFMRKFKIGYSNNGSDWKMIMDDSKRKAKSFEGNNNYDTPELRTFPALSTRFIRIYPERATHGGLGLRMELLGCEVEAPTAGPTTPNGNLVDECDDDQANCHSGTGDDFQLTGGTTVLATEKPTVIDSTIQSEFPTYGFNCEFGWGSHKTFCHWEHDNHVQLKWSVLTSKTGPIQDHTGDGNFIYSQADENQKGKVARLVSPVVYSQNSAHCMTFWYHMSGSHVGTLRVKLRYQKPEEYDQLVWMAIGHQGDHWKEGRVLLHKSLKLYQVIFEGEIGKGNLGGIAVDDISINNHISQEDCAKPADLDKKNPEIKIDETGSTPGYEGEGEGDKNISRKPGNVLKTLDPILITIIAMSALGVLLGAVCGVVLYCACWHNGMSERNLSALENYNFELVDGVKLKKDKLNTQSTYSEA
Tn7 DDE FP: disrupts Tn7 cyclic peptide binding to fibrin D-Dimer-E complex; P02675; FP displacement of FITC-Tn7 peptide from fibrin DD(E); 0% = median of compound wells per plate; inhibition, % at 8.3 µM; 0.13% of 370,000 active;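 active = inhibition above the mean of compounds falling within the control limits plus 3 SD of them, cut at about 14% in these data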;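 also: 0% = plate median of compound wells and 100% = 10 µM Aha-Tn7 peptide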
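System: human fibrin DD(E); quantity: Fibrin-DD(E) at 2 µM final; also added: fluorescent Tn7 probe at 0.1 µM; compound dosing: single nominal test concentration of 8.3 µM per compound; schedule: 10 min preincubation, 3 h with tracer, room temperature; detection: fluorescence polarization of the labelled Tn7 tracer; repeats: one replicate per compound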
DDE Tn6 FP inh: inhibitors of Tn6 peptide binding to human fibrin DD(E). P02675. Fibrin DD(E) TRITC-Tn6 fluorescence polarization displacement. inhibition, % at 8.3 µM. 0.21% of 370,000 active. AID 720509;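 active = inhibition above a per-campaign cutoff: mean of compounds within control limits plus 3 SD, cut at about 15% in these data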;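 also: 0% = median of all compound wells on the plate and 100% = blocking peptide control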
* = called active by the depositor; / = no result shown.

SMILES	aDG glyco up	CendR NRP1 mod	Tn7 DDE FP	DDE Tn6 FP inh
Cc1cccc(Oc2ccc(Cl)cc2N)c1	-0.3	29.0*	1.8	-3.8
Cc1cccc(CNC(=O)C2CCC(=O)N(C3CCCC3)C2)c1 (configuration not stated)	0.2	20.0	3.7	-5.5
CC(=O)Oc1c(Br)cc(N(C(C)=O)S(=O)(=O)c2ccccc2)c2ccccc12	3.0*	5.0	0.3	10.3
CCCCn1c(N)c(N(CCOC)C(=O)COC(=O)/C=C/c2ccc(Br)cc2)c(=O)[nH]c1=O	-0.2	22.7*	-1.6	-13.0
Cc1cc[n+](-c2[nH]c(=O)sc2/C=N/NC([S-])=Nc2ccccc2)cc1C	-0.2	34.8*	12.6	0.1
CCOc1ccc(C(=O)COC(=O)c2nn(CC)c(=O)c3ccccc23)cc1	-0.1	18.9*	-3.1	-6.2
Brc1ccc(-c2csc(N3CCC(c4nn[nH]n4)CC3)n2)cc1	/	/	2.6	-4.0
CC(=O)Nc1ccc(S(=O)(=O)NC2=C(N3CCN(Cc4ccccc4)CC3)C(=O)c3ccccc3C2=O)cc1	0.3	9.5	-4.0	-0.5
CC(NC(=S)NCCCN1CCOCC1)C12CC3CC(CC(C3)C1)C2 (configuration not stated)	-0.1	26.7*	0.8	-6.7
S=C(NCCc1ccccc1)Nc1cccc2cnccc12	9.0*	11.6	3.3	0.3
CC[C@H](NC(=O)[C@@H](Cc1ccccc1)NC(=O)[C@H]1O[C@@H](n2cnc3c(=O)[nH]c(N)nc32)[C@H](O)[C@@H]1O)c1ccccc1	/	/	-7.6	-4.9
COc1ccc(C2C(C(=O)Nc3cc(Cl)ccc3F)CCC(=O)N2c2ccc(OC)cc2)cc1 (configuration not stated)	/	/	-1.4	8.1
CC1(Cc2ccc(F)c(Cl)c2)C(=O)Nc2c(Cl)cccc21 (configuration not stated)	0.0	25.2*	4.0	-4.0
CCOc1cc(NC(=S)NCC2CCCO2)c(OCC)cc1NC(=O)c1ccc(OC)cc1 (configuration not stated)	-0.1	-8.3	1.7	5.5
Cn1c(=O)c2c(nc(CN3CCN(C(=O)c4ccco4)CC3)n2Cc2ccc(F)cc2)n(C)c1=O	0.1	28.4*	2.2	4.1
O=C1C=C(c2cccc3c2Oc2ccccc2S3)C[C@@H](c2ccc(Cl)cc2)C1	0.1	29.2*	-2.5	-2.2
CN1c2ccccc2C(C)(C)C12CC(c1cccc(S(=O)(=O)N3CCCC3)c1)=NO2 (configuration not stated)	0.9	0.6	6.4	-1.1
Cc1ccc(S(=O)(=O)N2CCC(=O)N([C@H](COC(=O)Nc3ccccc3)Cc3ccccc3)CC2)cc1	0.1	-0.7	-4.0	-1.9
O=C(O/N=C1/CCSc2ccccc21)c1ccccc1	-0.1	26.0*	3.6	-0.6
COc1ccccc1NC(=S)NCCc1ccccc1	0.3	29.5*	2.0	2.3
O=C(NCCn1cccn1)C1CCC(=O)N(CCc2cccc(F)c2)C1 (configuration not stated)	-0.2	47.4*	1.3	-3.3
CCOC(=O)CNC(=O)CSc1nnc(-c2cccs2)o1	/	/	-0.7	-3.6
COc1ccc(S(=O)(=O)NC(C)C(=O)N2CCCC2)cc1C (configuration not stated)	-0.1	4.9	3.4	-5.4
Cc1cccc(C)c1OCCCN1CCCC1	0.0	-5.0	5.3	-6.7
Clc1ccccc1N1CCN(C2=Nc3ccccc3Sc3ccccc32)CC1	/	/	5.5	4.8
SMILES	aDG glyco up	CendR NRP1 mod	Tn7 DDE FP	DDE Tn6 FP inh
COc1ccc2c(c1)CCCN2C(=O)C1CCCN(S(=O)(=O)c2cccs2)C1 (configuration not stated)	/	/	-4.3	1.8
Cc1ccc(C)c(N2CCN(C(=O)c3cc4ccccn4n3)CC2)c1	0.1	21.0*	/	/
Cc1cc2ccccc2n1CCNC(=O)C1CCCC1	0.2	15.3	3.1	11.4
Cc1ccc(NC(=O)C2CCN(c3nnc(-n4cccc4)s3)CC2)c(C)c1	/	/	6.0	-5.2
COC(=O)C1CN(Cc2ccccc2)CCS(=O)(=O)N1Cc1cn(Cc2ccc(F)cc2)nn1 (configuration not stated)	/	/	9.1	3.0
Cc1ccccc1NC(=S)Nc1cccc2cnccc12	0.7	2.5	5.0	3.4
CN(C)CCC1(C2=CCCC2)CC/C(=C/c2ccc(Cl)cc2)C1=O (configuration not stated)	2.0	22.1	2.8	-4.8
CCCCCCCCCOC(=O)C1N2C(=O)[C@@H](NC(=O)COc3ccccc3)[C@H]2SC1(C)C (some centres not stated)	0.1	21.9*	3.2	-1.2
O=C(O)c1ccc(CSc2nnc(COc3ccccc3)o2)cc1	0.4	21.8*	-4.6	-0.9
S=C(Nc1ccccc1Oc1ccccc1)Nc1cccc(Cl)c1Cl	-0.2	28.2*	-2.9	-6.5
COC/C=C/C1=CC2=CC(=O)C(C)(OC(=O)c3cnc4ccccc4n3)C(=O)C2=CN1CCN1CCOCC1 (configuration not stated)	0.1	7.7	-3.4	-1.1
Cc1cccc(NC(=O)C2CCCCN2S(=O)(=O)c2ccccc2)c1C (configuration not stated)	0.2	-8.7	0.0	0.1
CCOc1ccc(S(=O)(=O)N(C)CC(=O)NCc2ccco2)cc1	-0.1	-6.2	4.5	0.3
CCCCCCCN(c1ccccc1)[C@@H]1C[C@H]2CCCC(=O)N3CC[C@@H](C1)[C@@H]23	0.7	5.7	5.8	-9.3
O=C(N/N=C/c1ccc([N+](=O)[O-])o1)c1ccc2c(c1)OCO2	10.4*	-6.6	5.1	1.6
Cc1cc(COC(=O)C2N3C(=O)[C@@H](NC(=O)COc4ccccc4)[C@H]3SC2(C)C)on1 (some centres not stated)	0.0	-2.7	-2.0	2.3
Cc1ccccc1N=C(N)Nc1ccccc1C	0.3	37.4*	1.3	2.7
COC/C=C/C1=CC2=CC(=O)C(C)(OC(=O)c3cnc4ccccc4n3)C(=O)C2=CN1Cc1ccco1 (configuration not stated)	-0.1	29.6*	-2.4	2.6
COc1ccc(C(=O)C2CCCN(C(=O)c3cccc(N(C)C)c3)C2)cc1OC (configuration not stated)	0.6	24.7*	-4.0	1.4
O=C(CSc1nc2ccc(Cl)cc2[nH]1)NCCc1ccccc1	0.0	28.4*	-1.3	-1.4
CCCCC[n+]1ccn(C2=C([O-])c3ccccc3C(=O)/C2=N\S(=O)(=O)c2ccccc2)c1	3.9	-5.1	2.9	-1.9
COc1cccc(NC(=S)N(Cc2cccc(Br)c2)CC2CCC(C(=O)O)CC2)c1 (configuration not stated)	0.0	30.5*	-4.9	4.7
CCOC(=O)[C@@]12CN(C(=O)OC(C)(C)C)CC=C1N(Cc1ccc(OC)cc1)C(=O)[C@H]2CC(=O)NCc1cccc(C(F)(F)F)c1	/	/	1.2	-0.7
CCc1ccc(OCC(=O)NN2Cc3ccccc3C2=N)cc1	0.2	-6.5	-3.1	-2.6
COC(=O)c1cccc(NC(=S)NCCC2=CCCCC2)c1	0.3	36.1*	8.4	2.3
CCOC(=O)/C(N=Nc1c(C)n(C)n(-c2ccccc2)c1=O)=C(/O)c1ccccc1	0.1	32.1*	8.6	4.4
Cc1ccc(CNC(=O)C2CCCN(S(=O)(=O)N3CCC(C)CC3)C2)cc1 (configuration not stated)	0.2	-4.1	-1.4	-8.7
COc1ccc(CN=Cc2[nH]c3ccc(Br)c(Cl)c3c2O)cc1	3.1	132.8	1.2	-0.7
